Data from ChEMBL document CHEMBL4732199, “Potent and orally bioavailable CDK8 inhibitors: Design, synthesis, structure-activity relationship analysis and biological evaluation” (Eur J Med Chem, 2021).
pKi: −log10 of the molar value.

Experiments:
MV4-11 = experiment: Growth inhibition of human MV4-11 cells after 72 hrs by resazurin staining based assay; format: functional
Procedure, shortened: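 MV4-11 leukaemia cells grown in medium with 10% FBS at 37 °C, 5% CO2. Growth was read by a 72-h resazurin viability assay. GI50 was obtained by nonlinear regression and reported as mean ± standard deviation of at least two replicates.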

CDK8/Cyclin C = CDK8/Cyclin C (Homo sapiens, UniProt P49336); experiment: Inhibition of CDK8/cyclin C (unknown origin) using RBER-IRStide as substrate incubated for 60 mins in presence of [gamma33P]ATP by scintillation counting method; format: protein-complex assay
CDK8/Cyclin C, sequence (P49336 whole entry): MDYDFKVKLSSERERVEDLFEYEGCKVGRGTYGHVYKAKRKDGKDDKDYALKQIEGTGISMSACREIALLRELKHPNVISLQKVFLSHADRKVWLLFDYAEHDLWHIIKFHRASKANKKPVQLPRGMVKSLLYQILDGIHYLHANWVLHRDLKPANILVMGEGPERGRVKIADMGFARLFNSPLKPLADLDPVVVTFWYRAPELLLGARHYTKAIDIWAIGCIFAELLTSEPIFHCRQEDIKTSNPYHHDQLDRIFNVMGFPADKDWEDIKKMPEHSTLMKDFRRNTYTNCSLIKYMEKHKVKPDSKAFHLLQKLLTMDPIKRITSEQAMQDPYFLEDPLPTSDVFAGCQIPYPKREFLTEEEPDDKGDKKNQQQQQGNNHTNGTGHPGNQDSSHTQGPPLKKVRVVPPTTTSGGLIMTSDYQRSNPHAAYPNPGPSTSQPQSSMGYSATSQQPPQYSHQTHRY
CDK8/Cyclin C, sequence (P24863 whole entry, further chain): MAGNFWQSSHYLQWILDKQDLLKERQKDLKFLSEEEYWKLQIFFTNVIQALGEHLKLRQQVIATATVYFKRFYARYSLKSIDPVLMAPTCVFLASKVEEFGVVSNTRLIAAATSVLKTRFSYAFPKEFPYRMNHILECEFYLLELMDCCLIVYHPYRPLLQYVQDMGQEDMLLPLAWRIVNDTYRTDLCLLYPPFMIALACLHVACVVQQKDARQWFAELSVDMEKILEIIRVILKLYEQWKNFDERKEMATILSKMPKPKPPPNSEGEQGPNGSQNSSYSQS

| SMILES | GI50 (MV4-11) | pKi (CDK8/Cyclin C) |
| --- | --- | --- |
| O=C1NCCC12CCN(c1c(Cl)cncc1-c1cn(S(=O)(=O)c3ccccc3)c3ncccc13)CC2 | 40200 nM | 5.89 |
| O=C1NCCC12CCN(c1c(Cl)cncc1-c1cccc3ccncc13)CC2 | 64200 nM | 5.50 |
| Cn1ncc2cc(Nc3cncc(Cl)c3N3CCC4(CCNC4=O)CC3)ccc21 | 1710 nM | 6.17 |
| Cc1ccc(-c2cncc(Cl)c2N2CCC3(CCNC3=O)CC2)c2ccccc12 | 710 nM | 7.66 |
| Cn1cc2c(-c3cncc(Cl)c3N3CCC4(CCNC4=O)CC3)cccc2n1 | 5260 nM | 7.28 |
| O=C1NCCC12CCN(c1c(Cl)cncc1-c1cc3ccccc3[nH]1)CC2 | 6840 nM | 6.81 |
| O=C1NCCC12CCN(c1c(Cl)cncc1-c1coc3ccccc13)CC2 | 29200 nM | 7.32 |
| O=C1NCCC12CCN(c1c(Cl)cncc1-c1cn(Cc3ccccc3)c3ncccc13)CC2 | 30600 nM | 7.24 |
| O=C1NCCC12CCN(c1c(Cl)cncc1-c1cccc3c1sc1ccccc13)CC2 | 6350 nM | 7.62 |
| O=C1NCCC12CCN(c1c(Cl)cncc1-c1csc3ccccc13)CC2 | 350 nM | 7.68 |
| COc1ccc(-c2cncc(Cl)c2N2CCC3(CCNC3=O)CC2)c2ccccc12 | 33200 nM | 7.59 |
| CNC(=O)c1ccn(-c2c(Cl)cncc2-c2ccc(-c3cnn(C)c3)cc2)c1 | 35000 nM | 5.69 |
| O=C1NCCC12CCN(c1c(Cl)cncc1-c1cn(S(=O)(=O)c3ccccc3)c3ccccc13)CC2 | 28400 nM | 6.19 |
| O=C1NCCC12CCN(c1c(Cl)cncc1-c1ccnc3ccccc13)CC2 | 53500 nM | 6.86 |
| O=C1NCCC12CCN(c1c(Cl)cncc1-c1cnn(-c3ccccc3)c1)CC2 | 840 nM | 7.38 |
| O=C1NCCC12CCN(c1c(Cl)cncc1-c1cccc3[nH]ccc13)CC2 | 1910 nM | 7.72 |
